Published values pooled from the literature.
Protocols differ between the studies behind these lines.
Target: LIM domain kinase 2 (LIMK2, Homo sapiens, UniProt P53671)

| SMILES | test | setting | remaining binding |
| --- | --- | --- | --- |
| CN(C)C(=O)Cn1cc(-c2nc(C3(c4ccc(-c5cnc(N)nc5)cc4)CC3)no2)cn1 | cell-free assay, competition with immobilised ligand | 1 µM | 85% |
| N[C@@H]1CCN(c2nccc(-c3cnn4ncccc34)n2)C1 | binding | 1 µM | 100% |
| CNC(=O)[C@@H]1CC[C@@H](n2c(-c3ccc4cnccc4c3)nc3ccc(C(=O)NCc4cccc(C(N)=O)c4)cc32)C1 | binding, competition with immobilised ligand | 1 µM | 100% |
| Nc1ncc2c(n1)-c1c([nH]c3ccc(C#CC4CC4)cc13)CCCC2 | binding, competition with immobilised ligand | 1 µM | 91% |
| C[C@@H](c1ccc(-n2cnc3c(N)ncnc32)cc1)N1CCc2nn(C)c(Cc3ccccc3)c2C1=O | binding, competition with immobilised ligand | 0.1 µM | 25% |
| CC1=C(C#N)[C@@H](c2ccc3[nH]nc(C)c3c2)C(C#N)=C(c2ccc(Cl)cc2)N1 | cell-free assay, competition with immobilised ligand | 1 µM | 91.1% |
| O=C(Nc1c[nH]nc1C(=O)NC1CCNCC1)c1cc(F)cc(F)c1 | binding, competition with immobilised ligand | 1 µM | 97% |
| C[C@H]1CCN(c2nccc(-c3cnn4ncccc34)n2)C1 | binding | 1 µM | 75% |
| CN(C)c1ncnc(-c2ccc3nc(Nc4cc(CN5CCN(C(=O)CC(F)(F)F)CC5)ccn4)[nH]c3c2)c1Cl | cell-free assay, competition with immobilised ligand | 1 µM | 100% |
| FC(F)(F)Oc1cccc(-c2cnc3ccc(-c4ccncc4)nn23)c1 | cell-free assay, competition with immobilised ligand | 5 µM | 69% |
| Cc1cnc(Nc2ccc(C(=O)N3CCC(N4CCCC4)CC3)cc2)nc1-c1cc2ccccc2s1 | binding, competition with immobilised ligand | 1 µM | 30% |
| F[C@@H]1CCN(c2nccc(-c3cnn4ncccc34)n2)C1 | binding | 1 µM | 85% |
| O=S(=O)(NC1CCC(c2cc(F)ccc2F)(S(=O)(=O)c2ccc(Cl)cc2)CC1)C(F)(F)F (stereo not shown) | cell-free assay, competition with immobilised ligand | 1 µM | 87% |
| CC1CCCN1c1nccc(-c2cnn3ncccc23)n1 (stereo not shown) | binding | 1 µM | 96% |
| O=C1NC(c2ccccn2)Sc2ccccc21 (stereo not shown) | cell-free assay, competition with immobilised ligand | 1 µM | 92% |
| CN(c1nccc(-c2cnn3ncccc23)n1)C1CC1 | binding | 1 µM | 100% |
| O=C(c1ccc(Nc2nccc(-c3cc4ccccc4s3)n2)cc1)N1CCC(N2CCCC2)CC1 | binding, competition with immobilised ligand | 1 µM | 47% |
| c1cncc(-c2cccc(Nc3nccc(NC4CCCCC4)n3)c2)c1 | binding, competition with immobilised ligand | 10 µM | 45% |
| CC1=C(C#N)C(c2ccc3c(c2)c(NC(=O)c2ccccc2C)nn3C)C(C#N)=C(C)N1 | cell-free assay, competition with immobilised ligand | 1 µM | 99% |
| CN(C)c1nccc(-c2cnc3ncccn23)n1 | binding | 1 µM | 91% |
| CC(=O)N1CCC(c2ccc(C(=O)NC3=NCCN3)cc2C(F)(F)F)CC1 | cell-free assay, competition with immobilised ligand | 1 µM | 98% |
| O=C(c1ccc(Nc2ncc(Cl)c(-c3ccc(Cl)s3)n2)cc1)N1CCC(N2CCCC2)CC1 | binding, competition with immobilised ligand | 1 µM | 38% |
